As a reminder, the IC50 is the concentration needed to halve the response being measured. What is called EC50 is the concentration giving half of the maximal effect.

Assay [1] deals with T1, Glucocorticoid receptor (Homo sapiens, UniProt P04150).
T1 sequence (P04150 whole entry): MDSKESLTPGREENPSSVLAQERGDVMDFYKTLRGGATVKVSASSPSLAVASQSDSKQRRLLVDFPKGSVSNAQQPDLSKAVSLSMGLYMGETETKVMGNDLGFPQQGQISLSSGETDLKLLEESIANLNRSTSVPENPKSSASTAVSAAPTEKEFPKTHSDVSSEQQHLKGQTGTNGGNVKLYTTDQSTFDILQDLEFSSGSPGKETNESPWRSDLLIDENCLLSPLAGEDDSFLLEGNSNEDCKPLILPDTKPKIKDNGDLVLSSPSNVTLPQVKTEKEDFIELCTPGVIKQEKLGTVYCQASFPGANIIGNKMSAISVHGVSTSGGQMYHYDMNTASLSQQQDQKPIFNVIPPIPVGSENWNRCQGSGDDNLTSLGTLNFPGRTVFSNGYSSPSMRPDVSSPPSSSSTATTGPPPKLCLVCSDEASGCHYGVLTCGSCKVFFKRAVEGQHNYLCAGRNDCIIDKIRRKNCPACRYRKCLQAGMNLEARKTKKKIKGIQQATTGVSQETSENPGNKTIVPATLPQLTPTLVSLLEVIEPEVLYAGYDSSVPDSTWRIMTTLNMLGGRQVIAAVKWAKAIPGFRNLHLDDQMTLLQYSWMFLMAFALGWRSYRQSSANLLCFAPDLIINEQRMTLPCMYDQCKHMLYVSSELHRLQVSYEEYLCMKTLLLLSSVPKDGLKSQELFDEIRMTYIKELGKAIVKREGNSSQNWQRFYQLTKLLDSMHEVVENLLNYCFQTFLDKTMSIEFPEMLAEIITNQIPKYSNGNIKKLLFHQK
Kind of assay: Binding affinity to human recombinant glucocorticoid receptor expressed in baculovirus infected Sf9 cells.

In the next assay the target is T2, Progesterone receptor (Homo sapiens, UniProt P06401).
T2 sequence (P06401 whole entry): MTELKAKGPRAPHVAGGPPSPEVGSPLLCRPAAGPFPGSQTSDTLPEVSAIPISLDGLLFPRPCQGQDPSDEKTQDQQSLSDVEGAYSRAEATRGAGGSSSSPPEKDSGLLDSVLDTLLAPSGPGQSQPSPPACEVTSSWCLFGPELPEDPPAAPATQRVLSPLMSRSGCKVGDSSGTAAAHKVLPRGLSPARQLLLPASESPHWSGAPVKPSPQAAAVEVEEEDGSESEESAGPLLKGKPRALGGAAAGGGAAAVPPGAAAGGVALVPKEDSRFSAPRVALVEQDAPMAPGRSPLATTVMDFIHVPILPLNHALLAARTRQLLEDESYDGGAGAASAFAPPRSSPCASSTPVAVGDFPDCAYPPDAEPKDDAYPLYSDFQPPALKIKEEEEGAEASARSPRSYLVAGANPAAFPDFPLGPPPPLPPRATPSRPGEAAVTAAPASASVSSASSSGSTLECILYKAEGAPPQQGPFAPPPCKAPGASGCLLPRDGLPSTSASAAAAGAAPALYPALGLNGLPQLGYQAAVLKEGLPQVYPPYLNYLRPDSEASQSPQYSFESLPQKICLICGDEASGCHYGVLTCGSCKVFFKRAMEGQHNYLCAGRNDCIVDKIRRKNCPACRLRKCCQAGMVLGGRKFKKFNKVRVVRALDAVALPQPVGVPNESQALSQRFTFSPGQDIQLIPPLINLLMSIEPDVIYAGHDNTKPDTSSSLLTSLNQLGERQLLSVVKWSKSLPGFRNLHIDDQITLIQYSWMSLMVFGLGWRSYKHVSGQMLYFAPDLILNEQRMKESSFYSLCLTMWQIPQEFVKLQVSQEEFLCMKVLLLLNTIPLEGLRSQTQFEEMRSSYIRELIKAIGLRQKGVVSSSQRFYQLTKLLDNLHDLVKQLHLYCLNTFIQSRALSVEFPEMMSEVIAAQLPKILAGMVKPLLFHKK
Kind of assay: Binding affinity to human recombinant progesterone receptor expressed in baculovirus infected Sf9 cells. In short, it runs like this: (§1)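 Extracts of Sf9 cells infected with recombinant baculovirus encoding the human receptor served as receptor source for competitive binding. Run in duplicate; pIC50 derived, value error stated as 0.2.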

The target in assay [2] is T3, Mineralocorticoid receptor (Homo sapiens, UniProt P08235).
T3 sequence (P08235 whole entry): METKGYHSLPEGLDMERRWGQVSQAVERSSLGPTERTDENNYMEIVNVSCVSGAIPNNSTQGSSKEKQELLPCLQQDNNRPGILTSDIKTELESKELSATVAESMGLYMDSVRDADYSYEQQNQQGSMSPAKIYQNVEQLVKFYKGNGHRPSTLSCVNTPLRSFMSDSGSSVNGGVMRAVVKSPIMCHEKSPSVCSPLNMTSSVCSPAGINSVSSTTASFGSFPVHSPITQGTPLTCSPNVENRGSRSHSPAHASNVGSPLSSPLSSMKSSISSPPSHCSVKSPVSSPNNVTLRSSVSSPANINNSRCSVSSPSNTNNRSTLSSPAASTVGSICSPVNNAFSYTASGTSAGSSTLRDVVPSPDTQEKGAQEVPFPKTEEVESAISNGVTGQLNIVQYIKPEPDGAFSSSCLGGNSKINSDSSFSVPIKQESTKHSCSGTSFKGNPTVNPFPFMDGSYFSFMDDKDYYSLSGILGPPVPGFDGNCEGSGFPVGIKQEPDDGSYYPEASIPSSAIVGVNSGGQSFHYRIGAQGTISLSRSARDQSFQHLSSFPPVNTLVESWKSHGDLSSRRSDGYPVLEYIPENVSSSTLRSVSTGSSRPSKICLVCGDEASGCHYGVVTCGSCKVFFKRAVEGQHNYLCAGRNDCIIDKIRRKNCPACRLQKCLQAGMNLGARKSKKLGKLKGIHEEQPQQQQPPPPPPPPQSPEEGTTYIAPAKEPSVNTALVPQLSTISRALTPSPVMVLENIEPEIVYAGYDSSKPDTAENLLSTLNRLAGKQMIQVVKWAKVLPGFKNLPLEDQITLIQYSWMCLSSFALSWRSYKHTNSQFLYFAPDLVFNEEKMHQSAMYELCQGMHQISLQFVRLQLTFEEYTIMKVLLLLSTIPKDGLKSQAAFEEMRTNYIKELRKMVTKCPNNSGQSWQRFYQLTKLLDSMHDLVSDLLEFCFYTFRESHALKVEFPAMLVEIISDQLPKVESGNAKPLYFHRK
Kind of assay: Binding affinity to human recombinant mineralocorticoid receptor expressed in baculovirus infected Sf9 cells. In short, it runs like this:
as §1

For another assay, the target named is T4, Androgen receptor (Homo sapiens, UniProt P10275).
T4 sequence (P10275 whole entry): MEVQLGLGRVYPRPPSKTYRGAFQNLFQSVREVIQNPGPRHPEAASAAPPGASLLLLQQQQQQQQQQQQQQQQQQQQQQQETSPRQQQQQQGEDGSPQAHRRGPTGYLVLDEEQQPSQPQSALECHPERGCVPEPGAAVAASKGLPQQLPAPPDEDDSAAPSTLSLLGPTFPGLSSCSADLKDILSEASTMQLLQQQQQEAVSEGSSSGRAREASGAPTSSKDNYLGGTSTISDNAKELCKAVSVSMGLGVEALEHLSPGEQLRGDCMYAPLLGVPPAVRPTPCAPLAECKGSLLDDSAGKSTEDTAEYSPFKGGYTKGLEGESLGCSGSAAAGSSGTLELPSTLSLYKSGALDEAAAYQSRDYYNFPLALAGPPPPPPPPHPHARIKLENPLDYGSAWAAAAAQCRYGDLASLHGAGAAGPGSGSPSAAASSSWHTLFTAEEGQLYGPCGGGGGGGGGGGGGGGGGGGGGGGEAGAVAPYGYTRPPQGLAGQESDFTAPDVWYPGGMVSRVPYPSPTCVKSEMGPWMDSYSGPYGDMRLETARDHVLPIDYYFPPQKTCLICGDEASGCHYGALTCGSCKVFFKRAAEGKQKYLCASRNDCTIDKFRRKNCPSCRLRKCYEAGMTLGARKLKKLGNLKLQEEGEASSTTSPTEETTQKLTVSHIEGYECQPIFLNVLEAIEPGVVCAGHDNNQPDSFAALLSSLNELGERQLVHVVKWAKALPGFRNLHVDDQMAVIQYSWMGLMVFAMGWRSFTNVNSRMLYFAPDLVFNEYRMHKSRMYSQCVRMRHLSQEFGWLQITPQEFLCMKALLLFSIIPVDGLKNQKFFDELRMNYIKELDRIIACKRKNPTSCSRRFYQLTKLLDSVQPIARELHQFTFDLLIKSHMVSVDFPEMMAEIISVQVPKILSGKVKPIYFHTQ
Kind of assay: Binding affinity to human recombinant androgen receptor expressed in baculovirus infected Sf9 cells.

Assay [3] has as its target T1, Glucocorticoid receptor. The experiment in a line: Transrepression activity at glucocorticoid receptor-mediated antiinflammatory activity in human THP1 cells assessed as inhibition of LPS-induced IL-8 production. The assay is classed as cell-based, THP-1.
Assay [4] concerns the target T1, Glucocorticoid receptor. Kind of assay: Transrepression activity at glucocorticoid receptor-mediated antiinflammatory activity in human HeLa cells assessed as inhibition of TPA-induced collagenase promoter activity by luciferase reporter gene assay. The assay is classed as cell-based. Background: Reporter assays use an easily measured gene product as a stand-in for the process of interest.

For assay [5], the target named is T1, Glucocorticoid receptor. The experiment in a line: Transactivation activity at glucocorticoid receptor in human HeLa cells assessed as induction of MMTV promoter activity by luciferase reporter gene assay. The assay is classed as cell-based.

With `COc1ccc(F)cc1C(C)(C)CC(O)(CNc1ccc2c(=O)onc(C)c2c1)C(F)(F)F` (stereo not drawn), the IC50 is 10 nM on Glucocorticoid receptor [1], 15.8 nM at Progesterone receptor, more than 1000 nM in assay [2] and more than 1000 nM at Androgen receptor.

Turning to `COc1ccc(F)cc1C(C)(C)CC(O)(CNc1cccc2ccccc12)C(F)(F)F` (stereo not drawn), the IC50 (at Glucocorticoid receptor [1]; at Progesterone receptor; in assay [2]; at Androgen receptor) was more than 1000 nM throughout.

For `CC(C)(CC(O)(CNc1cccc2ccccc12)C(F)(F)F)c1cc(F)ccc1O` (stereo not drawn), the IC50 at Glucocorticoid receptor [1] is 15.8 nM; on Progesterone receptor it was more than 1000 nM; in assay [2], more than 1000 nM; at Androgen receptor it was more than 1000 nM; at Glucocorticoid receptor [3], more than 1000 nM.

Take `COc1ccc(F)cc1C(C)(C)CC(O)(CNc1cccc2ncccc12)C(F)(F)F` (stereo not drawn): the concentration for half-maximal inhibition (IC50) was 20 nM on Glucocorticoid receptor [1]; 1000 nM at Progesterone receptor; more than 1000 nM in assay [2]; more than 1000 nM at Androgen receptor; 25.1 nM on Glucocorticoid receptor [3].

Regarding `CC(C)(CC(O)(CNc1cccc2ncccc12)C(F)(F)F)c1cc(F)ccc1O` (stereo not drawn), the half-inhibitory concentration (IC50) was 1 nM at Glucocorticoid receptor [1]; more than 1000 nM at Progesterone receptor; more than 1000 nM in assay [2]; more than 1000 nM on Androgen receptor; 20 nM at Glucocorticoid receptor [3]; 6.31 nM at Glucocorticoid receptor [4]. Also, the EC50 at Glucocorticoid receptor [5] was 79.4 nM.

Take `COc1ccc(F)cc1C(C)(C)CC(O)(CNc1cccc2nc(C)ccc12)C(F)(F)F` (stereo not drawn): the 50% inhibitory concentration (IC50) at Glucocorticoid receptor [1] was 0.631 nM; on Progesterone receptor it was more than 1000 nM; in assay [2], more than 1000 nM; at Androgen receptor it was more than 1000 nM; on Glucocorticoid receptor [3], 25.1 nM; on Glucocorticoid receptor [4], 2 nM. On Glucocorticoid receptor [5], the EC50 was 25.1 nM.

Take `Cc1ccc2c(NCC(O)(CC(C)(C)c3cc(F)ccc3O)C(F)(F)F)cccc2n1` (stereo not drawn): the IC50 is 6.31 nM at Glucocorticoid receptor [1]; more than 1000 nM at Progesterone receptor; more than 1000 nM in assay [2]; more than 1000 nM on Androgen receptor; 5.01 nM on Glucocorticoid receptor [3]; 3.16 nM on Glucocorticoid receptor [4]. The EC50 at Glucocorticoid receptor [5] is 12.6 nM.

Regarding `Cc1noc(=O)c2ccc(NC(=O)C(O)(CC(C)(C)c3cc(F)ccc3O)C(F)(F)F)cc12` (stereo not drawn), the IC50 on Glucocorticoid receptor [1] is 3.16 nM; on Progesterone receptor it was 7.94 nM; in assay [2], 1.26 nM; on Androgen receptor it was 158 nM; on Glucocorticoid receptor [3] it was 50.1 nM; on Glucocorticoid receptor [4], 10 nM. Besides, the EC50 at Glucocorticoid receptor [5] was 25.1 nM.

For `Cc1noc(=O)c2ccc(NC(=O)C(O)(CC(C)(C)c3cccc4c3OCC4)C(F)(F)F)cc12` (stereo not drawn), the IC50 in assay [2] is 79.4 nM; at Androgen receptor, 631 nM.

Consider `COc1ccc(F)cc1C(C)(C)CC(O)(C(=O)Nc1ccc2c(=O)onc(C)c2c1)C(F)(F)F` (stereo not drawn), for which the IC50 was 1 nM on Glucocorticoid receptor [1], 12.6 nM on Progesterone receptor, 7.94 nM in assay [2] and 501 nM at Androgen receptor.

With `C[C@@H]1C[C@H]2[C@@H]3CCC4=CC(=O)C=C[C@]4(C)[C@@]3(F)[C@@H](O)C[C@]2(C)[C@@]1(O)C(=O)CO` [DEXAMETHASONE], the half-inhibitory concentration (IC50) at Progesterone receptor is more than 1000 nM.

The values are drawn from ChEMBL document CHEMBL1255506, “Discovery of quinolines as selective glucocorticoid receptor agonists” (Bioorg Med Chem Lett, 2010).
